According to ChEMBL document CHEMBL1255294, “Genetic and biochemical characterization of OXA-63, a new class D beta-lactamase from Brachyspira pilosicoli BM4442” (Antimicrob Agents Chemother, 2008):
Values after ≈ are worked out from the molar mass of the structure shown.

Columns and labels:
[1] = Activity of beta-lactamase FUS1 assessed as compound hydrolysis by spectrophotometry
[2] = Ratio of Kcat to Km for beta-lactamase FUS1 assessed as compound hydrolysis by spectrophotometry
[3] = Activity of beta-lactamase FUS1 assessed as compound hydrolysis by spectrophotometry relative to benzyl-penicillin; set-up: scale not given: the % may be the effect or the level left
[4] = target: T1, Class D beta-lactamase (Brachyspira pilosicoli) (UniProt Q50H31); assay: Activity of Brachyspira pilosicoli beta-lactamase OXA-63 expressed in Escherichia coli BL21 (DE3) assessed as compound hydrolysis by spectrophotometry relative to oxacillin; set-up: scale not given: the % may be the effect or the level left
T1 sequence (whole entry): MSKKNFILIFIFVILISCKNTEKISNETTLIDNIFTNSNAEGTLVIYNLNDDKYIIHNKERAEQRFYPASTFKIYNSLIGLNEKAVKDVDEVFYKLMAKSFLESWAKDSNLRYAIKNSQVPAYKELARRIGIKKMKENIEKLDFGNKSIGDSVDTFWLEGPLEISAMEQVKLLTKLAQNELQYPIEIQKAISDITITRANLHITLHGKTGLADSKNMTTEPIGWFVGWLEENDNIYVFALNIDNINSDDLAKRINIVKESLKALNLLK

Brachyspira pilosicoli [5] = assay: Antimicrobial activity against Brachyspira pilosicoli 80.10 without producing beta-lactamase OXA-63 by disc diffusion method; type: functional
Summary of the method: (§1)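 Disk diffusion was done on Mueller-Hinton agar supplemented with 5% sheep blood, following Comité de l'Antibiogramme de la Société Française de Microbiologie standards. Plates were incubated in an anaerobic jar at 37°C for 3 days.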

Brachyspira pilosicoli [6] = assay: Antimicrobial activity against beta-lactamase OXA-63 producing Brachyspira pilosicoli isolate BM4442 isolated from feces of patient with diarrhea by disc diffusion method; type: functional; summary of the method: as §1
Escherichia coli [7] = assay: Antimicrobial activity against Escherichia coli JM83 without producing beta-lactamase OXA-63 after 3 days by Etest; type: functional
Escherichia coli [8] = assay: Antimicrobial activity against Escherichia coli JM83 harboring beta-lactamase OXA-63 after 3 days by Etest; type: functional
Summary of the method: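 MICs for E. coli JM83 transformants were read by Etest on Mueller-Hinton agar. Transformants were selected on BHI agar with ampicillin 50 µg/ml and kanamycin 40 µg/ml.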

Class D beta-lactamase = target: T2, Class D beta-lactamase (Brachyspira pilosicoli, UniProt Q50H31); assay: Inhibition of Brachyspira pilosicoli beta-lactamase OXA-63 expressed in Escherichia coli BL21 (DE3) assessed as reduction in nitrocefin hydrolysis by spectrophotometry relative to oxacillin
T2 sequence (Q50H31 whole entry): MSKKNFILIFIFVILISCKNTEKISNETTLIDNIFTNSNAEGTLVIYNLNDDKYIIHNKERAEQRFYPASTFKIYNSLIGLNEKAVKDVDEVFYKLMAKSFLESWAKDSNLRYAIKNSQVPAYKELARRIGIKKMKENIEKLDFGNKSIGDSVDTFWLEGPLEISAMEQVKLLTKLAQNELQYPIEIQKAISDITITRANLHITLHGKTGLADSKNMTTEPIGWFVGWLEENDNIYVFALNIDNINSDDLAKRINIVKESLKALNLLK
Summary of the method: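 C-terminal His6-tagged OXA-63 was expressed in E. coli BL21(DE3)pLys with 0.5 mM IPTG for 4 h at 28°C and purified by nickel affinity. Enzyme (50 to 150 nM) was preincubated with inhibitor for 30 min at 25°C in 100 mM sodium phosphate, pH 7.0. 100 µM nitrocefin was then added, and initial hydrolysis rates were read spectrophotometrically. IC50 was the concentration halving the rate.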

[9] = substrate: CC(=O)OCC1=C(C(=O)O)N2C(=O)[C@@H](NC(=O)Cc3cccs3)[C@H]2SC1; assay: (§2) Activity of Brachyspira pilosicoli beta-lactamase OXA-63 expressed in Escherichia coli BL21 (DE3) assessed as compound hydrolysis by spectrophotometry
[10] = substrate: CC1(C)S[C@@H]2[C@H](NC(=O)C(C(=O)O)c3ccccc3)C(=O)N2[C@H]1C(=O)O; assay: as §2
[11] = substrate: CC1(C)S[C@@H]2[C@H](NC(=O)Cc3ccccc3)C(=O)N2[C@H]1C(=O)O; assay: as §2
[12] = substrate: CC1(C)S[C@@H]2[C@H](NC(=O)[C@H](N)c3ccccc3)C(=O)N2[C@H]1C(=O)O; assay: as §2
[13] = substrate: CCN1CCN(C(=O)N[C@@H](C(=O)N[C@@H]2C(=O)N3[C@@H]2SC(C)(C)[C@@H]3C(=O)O)c2ccccc2)C(=O)C1=O; assay: as §2
[14] = substrate: CO/N=C(\C(=O)N[C@@H]1C(=O)N2C(C(=O)O)=C(COC(N)=O)CS[C@H]12)c1ccco1; assay: as §2
[15] = substrate: Cc1onc(-c2ccccc2)c1C(=O)N[C@@H]1C(=O)N2[C@@H]1SC(C)(C)[C@@H]2C(=O)O; assay: as §2
[16] = substrate: CC1(C)S[C@@H]2[C@H](NC(=O)C(C(=O)O)c3ccccc3)C(=O)N2[C@H]1C(=O)O; assay: (§3) Ratio of Kcat to Km for Brachyspira pilosicoli beta-lactamase OXA-63 expressed in Escherichia coli BL21 (DE3) assessed as compound hydrolysis by spectrophotometry
[17] = substrate: CC1(C)S[C@@H]2[C@H](NC(=O)Cc3ccccc3)C(=O)N2[C@H]1C(=O)O; assay: as §3
[18] = substrate: CC1(C)S[C@@H]2[C@H](NC(=O)[C@H](N)c3ccccc3)C(=O)N2[C@H]1C(=O)O; assay: as §3
[19] = substrate: CCN1CCN(C(=O)N[C@@H](C(=O)N[C@@H]2C(=O)N3[C@@H]2SC(C)(C)[C@@H]3C(=O)O)c2ccccc2)C(=O)C1=O; assay: as §3
[20] = substrate: Cc1onc(-c2ccccc2)c1C(=O)N[C@@H]1C(=O)N2[C@@H]1SC(C)(C)[C@@H]2C(=O)O; assay: as §3

Molecule `CC(=O)OCC1=C(C(=O)O)N2C(=O)[C@@H](NC(=O)Cc3cccs3)[C@H]2SC1` has a Km [1] of 47 µM, a kcat [1] of 4.1 s⁻¹ and a kcat/Km [2] of 8.7 ×10⁵ /M/s. It also gave an Activity [3] of 0.1%.

With `CC1(C)S[C@@H]2[C@H](NC(=O)[C@H](N)c3ccccc3)C(=O)N2[C@H]1C(=O)O` the Km [1] was 76 µM, the kcat [1] was 45 s⁻¹ and the kcat/Km [2] was 5.7 ×10⁵ /M/s. The Activity [4] was 15% and the Activity [3] was 0.7%.

With `CO/N=C(\C(=O)N[C@@H]1C(=O)N2C(C(=O)O)=C(COC(N)=O)CS[C@H]12)c1ccco1` the Km [1] was over 400 µM, the kcat [1] was over 1.8 s⁻¹ and the kcat/Km [2] was 4.5 ×10⁵ /M/s. The Activity [3] was 0.005%.

For `CC1(C)S[C@@H]2[C@H](NC(=O)[C@H](N)c3ccc(O)cc3)C(=O)N2[C@H]1C(=O)O` [AMOXICILLIN], the MIC (Brachyspira pilosicoli [5]) was 0.047 µg/mL (≈ 0.129 µM), the MIC (Brachyspira pilosicoli [6]) was 1.5 µg/mL (≈ 4.1 µM) and the MIC (Escherichia coli [7]) was 6 µg/mL (≈ 16.4 µM). For the same molecule, the MIC (Escherichia coli [8]) was 256 µg/mL (≈ 701 µM).

Work on `C[C@H]1[C@H](NC(=O)/C(=N\OC(C)(C)C(=O)O)c2csc(N)n2)C(=O)N1S(=O)(=O)O` [AZTREONAM] yielded an MIC (Brachyspira pilosicoli [5]) of 1 µg/mL (≈ 2.3 µM), an MIC (Brachyspira pilosicoli [6]) of 1 µg/mL (≈ 2.3 µM) and an MIC (Escherichia coli [7]) of 0.19 µg/mL (≈ 0.436 µM). It also gave an MIC (Escherichia coli [8]) of 0.19 µg/mL (≈ 0.436 µM).

In the case of `CO/N=C(\C(=O)N[C@@H]1C(=O)N2C(C(=O)O)=C(COC(C)=O)CS[C@H]12)c1csc(N)n1` [CEFOTAXIME], the MIC (Brachyspira pilosicoli [5]) is reported as under 0.016 µg/mL, the MIC (Brachyspira pilosicoli [6]) is reported as 0.032 µg/mL (≈ 0.0703 µM) and the MIC (Escherichia coli [7]) is reported as 0.064 µg/mL (≈ 0.141 µM). The MIC (Escherichia coli [8]) was 0.064 µg/mL (≈ 0.141 µM).

Molecule `CC(C)(O/N=C(\C(=O)N[C@@H]1C(=O)N2C(C(=O)[O-])=C(C[n+]3ccccc3)CS[C@H]12)c1csc(N)n1)C(=O)O` [CEFTAZIDIME] has an MIC (Brachyspira pilosicoli [5]) of 4 µg/mL (≈ 7.32 µM), an MIC (Brachyspira pilosicoli [6]) of 4 µg/mL (≈ 7.32 µM) and an MIC (Escherichia coli [7]) of 0.5 µg/mL (≈ 0.915 µM). The MIC (Escherichia coli [8]) was 0.5 µg/mL (≈ 0.915 µM).

With `O=C(O)[C@H]1/C(=C/CO)O[C@@H]2CC(=O)N21` [CLAVULANIC ACID] the IC50 (Class D beta-lactamase) was 2000 nM.

`C[C@@H](O)[C@H]1C(=O)N2C(C(=O)O)=C(SCCNC=N)C[C@H]12` [IMIPENEM ANHYDROUS] gave an MIC (Brachyspira pilosicoli [5]) of under 4 µg/mL, an MIC (Brachyspira pilosicoli [6]) of under 4 µg/mL and an MIC (Escherichia coli [7]) of under 4 µg/mL. The MIC (Escherichia coli [8]) was 4 µg/mL (≈ 13.4 µM).

Work on `C[C@@H](O)[C@H]1C(=O)N2C(C(=O)O)=C(S[C@@H]3CN[C@H](C(=O)N(C)C)C3)[C@H](C)[C@H]12` [MEROPENEM] yielded an MIC (Brachyspira pilosicoli [5]) of 0.032 µg/mL (≈ 0.0834 µM), an MIC (Brachyspira pilosicoli [6]) of 0.032 µg/mL (≈ 0.0834 µM) and an MIC (Escherichia coli [7]) of 0.032 µg/mL (≈ 0.0834 µM). It also gave an MIC (Escherichia coli [8]) of 0.016 µg/mL (≈ 0.0417 µM).

Work on `Cc1onc(-c2ccccc2)c1C(=O)N[C@@H]1C(=O)N2[C@@H]1SC(C)(C)[C@@H]2C(=O)O` [OXACILLIN] yielded an MIC (Brachyspira pilosicoli [5]) of 0.125 µg/mL (≈ 0.311 µM), an MIC (Brachyspira pilosicoli [6]) of over 256 µg/mL and a Km [1] of 36 µM. It also gave a kcat [1] of 780 s⁻¹, a kcat/Km [2] of 2.1 ×10⁷ /M/s and an Activity [3] of 25%.

In the case of `CC1(C)S[C@@H]2[C@H](NC(=O)Cc3ccccc3)C(=O)N2[C@H]1C(=O)O` [PENICILLIN G], the MIC (Brachyspira pilosicoli [5]) is reported as 0.023 µg/mL (≈ 0.0688 µM), the MIC (Brachyspira pilosicoli [6]) is reported as 2 µg/mL (≈ 5.98 µM) and the MIC (Escherichia coli [7]) is reported as 24 µg/mL (≈ 71.8 µM). For the same molecule, the MIC (Escherichia coli [8]) was 256 µg/mL (≈ 766 µM), the Km [1] was 10 µM and the kcat [1] was 830 s⁻¹. For the same molecule, the kcat/Km [2] was 8.3 ×10⁷ /M/s and the Activity [4] was 25.5%.

`CCN1CCN(C(=O)N[C@@H](C(=O)N[C@@H]2C(=O)N3[C@@H]2SC(C)(C)[C@@H]3C(=O)O)c2ccccc2)C(=O)C1=O` [PIPERACILLIN] showed an MIC (Brachyspira pilosicoli [5]) of 0.016 µg/mL (≈ 0.0309 µM), an MIC (Brachyspira pilosicoli [6]) of 48 µg/mL (≈ 92.7 µM) and an MIC (Escherichia coli [7]) of 1.5 µg/mL (≈ 2.9 µM). The MIC (Escherichia coli [8]) was 96 µg/mL (≈ 185 µM) and the Activity [4] was 6.5%.

Work on `CC1(C)[C@H](C(=O)O)N2C(=O)C[C@H]2S1(=O)=O` [SULBACTAM] yielded an IC50 (Class D beta-lactamase) of 12000 nM.

`C[C@]1(Cn2ccnn2)[C@H](C(=O)O)N2C(=O)C[C@H]2S1(=O)=O` [TAZOBACTAM] gave an IC50 (Class D beta-lactamase) of 160 nM.

B1: Class D beta-lactamase (Brachyspira pilosicoli), Q50H31 (protein)
chain: MSKKNFILIFIFVILISCKNTEKISNETTLIDNIFTNSNAEGTLVIYNLNDDKYIIHNKERAEQRFYPASTFKIYNSLIGLNEKAVKDVDEVFYKLMAKSFLESWAKDSNLRYAIKNSQVPAYKELARRIGIKKMKENIEKLDFGNKSIGDSVDTFWLEGPLEISAMEQVKLLTKLAQNELQYPIEIQKAISDITITRANLHITLHGKTGLADSKNMTTEPIGWFVGWLEENDNIYVFALNIDNINSDDLAKRINIVKESLKALNLLK
For B1, the kcat [9] was “Not Active”, the Km [10] was 17 µM and the kcat [10] was 1.1 s⁻¹. For the same molecule, the Km [11] was 19 µM, the kcat [11] was 4.9 s⁻¹ and the Km [12] was 43 µM. The kcat [12] was 6.6 s⁻¹, the Km [13] was 33 µM and the kcat [13] was 2.1 s⁻¹. For the same molecule, the kcat [14] was “Not Active”, the Km [15] was 115 µM and the kcat [15] was 113 s⁻¹. It also gave a kcat/Km [16] of 6.5 ×10⁴ /M/s, a kcat/Km [17] of 2.5 ×10⁵ /M/s and a kcat/Km [18] of 1.5 ×10⁵ /M/s. It also gave a kcat/Km [19] of 6.4 ×10⁴ /M/s and a kcat/Km [20] of 9.8 ×10⁵ /M/s.
